Screens as filed in PubChem BioAssay.
The entries come from a sample that favours hits as a whole.
GSK3A inh – blocks human GSK-3 alpha kinase; AID 2650; inhibition, % at 10 µM; P49840; 0.1% of 320,000 active; ADP-Glo luminescence, 60 min;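 active = more than half of replicates show inhibition above 20%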;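 note: GST-tagged GSK-3 alpha with peptide substrate and 25 µM ATP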
GSK3B inh – blocks human GSK3beta kinase activity | 0.038% of 300,000 active | GST-GSK3beta kinase, ADP-Glo luminescence, 60 min; hits give low values | P49841 | activity score (negative = inhibition), % at 10 µM;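 active = more than half of replicate wells score below -50%, meaning over 50% inhibition versus plate controls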
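Test system: GST-fused GSK3beta enzyme, cell-free | Quantity: 1.6 ng GST-GSK3beta enzyme per well | Reagent: 25 µM ATP with peptide substrate | Schedule: 60 min enzyme reaction, room temperature | Signal: Luminescent ADP-Glo measurement of ADP formed | Read-out basis: Score relative to plate controls | Control set: DMSO and 20 µM GW8510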
CDK5 p35 inh – CDK5/p35 (human) kinase inhibition. Q00535+Q15078. Recombinant CDK5/p35, ADP-Glo luminescence, 60 min. inhibition, % at 10 µM. 0.01% of 330,000 active;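 active = highest replicate inhibition of at least 50% and at least 75% of replicates reaching 50%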
STK33 inh – blocks human STK33 kinase activity. 0.073% of 320,000 active. AID 2661. Q9BYT3. inhibition, % at 10 µM. purified STK33, MBP phosphorylation, ADP-Glo luminescence;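 active = inhibition at or above 25%, using the most active replicate where run in duplicate; inactive = inhibition below 25%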
Target sequence (Q9BYT3 whole entry, looked up): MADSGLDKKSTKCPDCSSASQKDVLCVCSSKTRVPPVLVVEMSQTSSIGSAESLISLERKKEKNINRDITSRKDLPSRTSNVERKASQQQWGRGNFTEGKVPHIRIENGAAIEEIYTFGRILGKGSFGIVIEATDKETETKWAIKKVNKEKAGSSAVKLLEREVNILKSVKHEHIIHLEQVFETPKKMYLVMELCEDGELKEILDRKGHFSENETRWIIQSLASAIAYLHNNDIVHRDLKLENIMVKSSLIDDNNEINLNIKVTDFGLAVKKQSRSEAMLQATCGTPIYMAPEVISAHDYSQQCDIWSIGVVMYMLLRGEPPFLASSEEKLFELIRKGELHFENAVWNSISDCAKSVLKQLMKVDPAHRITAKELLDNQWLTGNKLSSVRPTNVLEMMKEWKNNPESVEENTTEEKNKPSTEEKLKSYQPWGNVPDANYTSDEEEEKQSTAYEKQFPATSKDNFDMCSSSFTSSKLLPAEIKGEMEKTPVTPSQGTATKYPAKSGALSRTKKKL
Dyrk1A ADPGlo – Dyrk1A (rat) kinase inhibition | 0.43% of 310,000 active | AID 504441 | ADP-Glo luminescence, NFATc1 peptide | Q63470 | inhibition, % at 12.5 µM; in the data active = inhibition above about 50%
Each line names hits and unclear results; the compound was inactive in the other large screens.

CCN1CCN(c2cc(C)c3cc(NC(=O)c4ccc(Br)o4)ccc3n2)CC1	STK33 inh 29
CN1CCc2c(sc3c2c(=O)n(-c2ccccc2)c2n[nH]c(=S)n32)C1	GSK3A inh 80, GSK3B inh -50, STK33 inh 36
CCN1CCN(c2cc(C)c3cc(NC(=O)c4ccncc4)ccc3n2)CC1	none
O=C(Nc1ccccc1C(=O)O)c1cccc(C(=O)Nc2ccccc2C(=O)O)c1	STK33 inh 57
O=C(O)c1cc(-c2ccc(/C=N/Nc3ccc([N+](=O)[O-])cn3)o2)ccc1Cl	GSK3B inh -63 (no result: GSK3A inh, STK33 inh)
COc1ccc(N/C=C2\CCc3ccccc3C2=O)cc1	none
CC(=O)c1sc(NC(=O)c2ccco2)nc1-c1ccccc1	none
O/N=C/c1cn(-c2ccccc2)nc1-c1cccnc1	GSK3A inh 71
Cn1c2ccccc2c2cc(/C=N/NC(=O)c3cc(O)cc(O)c3)ccc21	none
CC(=O)Nc1cccc2c1C(=O)NC2=O	GSK3A inh 72
CC(C)NC(=O)Nc1cccc2c1O[C@H](CN(C)C(=O)NC1CCCCC1)[C@@H](C)CN([C@H](C)CO)C2=O	none (no result: GSK3B inh)
Cc1cc(N2CCN(C)CC2)nc2ccc(NC(=O)c3ccc(Br)o3)cc12	STK33 inh 34
O=S(=O)(NCc1nc2ccccc2[nH]1)c1ccccc1	none
CN(C)Cc1c(C(=O)N/N=C/c2cccs2)nnn1-c1nonc1N	none
CN(C)c1cc2c(c(N(C)C)c1)C(=O)c1ccccc1C2=O	STK33 inh 40
O=S(=O)(c1cccc(-c2n[nH]c(=S)o2)c1)N1CCOCC1	none
CCOC(=O)c1c(NC(=O)CC2Nc3cc(C)c(C)cc3NC2=O)sc(C)c1C (centres undefined)	none (no result: Dyrk1A ADPGlo)
N/C(=N\OC(=O)c1ccc(Cl)cc1Cl)c1ccccn1	none
CN(Cc1c(C(=O)N/N=C/c2ccc(O)cc2)nnn1-c1nonc1N)c1ccccc1	GSK3A inh 75
CCCc1cc(=O)[nH]c(SCC(=O)NCc2ccc3c(c2)OCO3)n1	none
CC1CCC2(CC1)NC(=O)N(CC(=O)Nc1sc3c(c1C(N)=O)CCC3)C2=O (centres undefined)	GSK3A inh 78
COc1ccc(C(=O)O/N=C(\N)c2ccccc2)cc1	STK33 inh 26 (no result: Dyrk1A ADPGlo)
CCN(CC)Cc1c(C(=O)N/N=C/c2ccccn2)nnn1-c1nonc1N	GSK3A inh 60, GSK3B inh -54
COc1cccc(C(=O)O/N=C(\N)c2ccccn2)c1	STK33 inh 37 (no result: GSK3B inh)
O=C(Nc1c(C(=O)O)oc2ccc(Br)cc12)c1ccccc1	GSK3A inh 75
Cc1cccc(-c2nc3ccccc3c3nncn23)c1	STK33 inh 53, Dyrk1A ADPGlo 58
Cc1ccc(C(=O)O/N=C(\N)c2ccccn2)c(Cl)c1	STK33 inh 29
CCSC1=NN2CCS(=O)(=O)N=C2S1	none
Cc1ccnc(NC(=O)C(C)n2cc([N+](=O)[O-])cn2)c1 (centres undefined)	GSK3B inh -74 (no result: Dyrk1A ADPGlo)
N#C/C(=C\c1ccc(O)c(O)c1)C(=O)N1CCCC1	none
Cc1cc(N2CCCCC2)nc2ccc(NC(=O)c3ccc(Br)o3)cc12	none
CCN(CC)Cc1c(C(=O)N/N=C/c2cccs2)nnn1-c1nonc1N	GSK3A inh 76
CCCc1ccc2oc(C(=O)N(Cc3nccn3C)C(C)C)c(C)c2c1	none
COC(=O)c1c(O)cc(C(C)(C)C)n(-c2ccccc2)c1=O	none
COc1cc(/C=C/C(O)=C/C(=O)/C=C/c2ccc(O)cc2)ccc1O	STK33 inh 43 (no result: GSK3B inh)
COc1ccc(-c2csc(NC(=O)c3ccccc3NS(=O)(=O)c3ccc(F)c(F)c3)n2)cc1	Dyrk1A ADPGlo 57
O=C(CSc1nc2[nH]ncc2c(=O)n1-c1ccccc1)NCCc1ccccc1	GSK3A inh 54
N#C/C(=C\c1ccc(O)c(O)c1)C(=O)c1ccc(O)c(O)c1	STK33 inh 28 (no result: GSK3B inh)
Cc1c(C)n(Cc2ccc(F)cc2)c2ccc(C(=O)NCCCN3CCOCC3)cc12	none
Cc1ccc(S(=O)(=O)c2nc(NN(C)C)sc2Cl)cc1	none
CCN(CC)Cc1c(C(=O)N/N=C/c2cccc3ccccc23)nnn1-c1nonc1N	none
Cc1cc(C(=O)CN2C(=O)NC(C)(CC(C)C)C2=O)c(C)n1-c1ccc2c(c1)OCO2 (centres undefined)	none
COCCn1c(-c2cccc([N+](=O)[O-])c2)nc2c1c(=O)[nH]c(=O)n2Cc1ccccc1	none (no result: GSK3A inh)
O=C(CSC1CC(=O)N(c2ccc(C(=O)O)cc2)C1=O)Nc1ccc(Cl)cc1 (centres undefined)	none
